Hits are enriched below; roughly 2% of the tested compounds scored in any of these assays.
EBNA-1 inhibitor: EBNA-1 DNA-binding inhibitors, primary screen, biochemical, fluorescence polarization | inhibition, % at 14.8 µM | AID 1950, 2009 | hit rate 0.34% among 300,000; in the data active = inhibition above about 28%
HCV NS3 hel inh: inhibitors of HCV NS3 helicase, primary screen, biochemical, Cy5 molecular beacon fluorescence | Hepatitis C virus NS3 helicase | NS3 helicase DNA unwinding | inhibition, % at 10.9 µM | hit rate 0.56% among 290,000 | AID 1800, 2009;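 active = inhibition above the mean of all tested compounds plus 3 SD, set per campaign, cut at about 35% in these data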;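 also: 0% = DMSO wells and 100% = thioflavine S control wells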
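Measured by: Cy5 fluorescence, 0 and 60 min reads / Assay system: NS3 helicase fragment of HCV / Control set: low DMSO, high thioflavine S at 110 µM / Times: 1 h reaction at 25 °C, ATP-initiated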
ZTA counter: blocks Epstein-Barr virus ZTA, an EBNA-1 counter-screen; AID 2234; P03206; inhibition, % at 11 µM; hit rate 0.15% among 320,000; ZTA-DNA binding, fluorescence polarization; in the data active = inhibition above about 33%
Target sequence (P03206 whole entry, looked up): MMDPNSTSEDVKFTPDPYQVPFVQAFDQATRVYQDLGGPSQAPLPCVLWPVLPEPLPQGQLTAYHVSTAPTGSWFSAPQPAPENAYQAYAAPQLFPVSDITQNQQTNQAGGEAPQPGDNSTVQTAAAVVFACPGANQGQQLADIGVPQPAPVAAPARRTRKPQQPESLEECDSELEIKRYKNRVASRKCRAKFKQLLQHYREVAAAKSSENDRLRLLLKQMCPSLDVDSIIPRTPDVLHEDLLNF
DNA FID counter: compounds displacing fluorescent DNA intercalator, primary screen, artefact control for HCV NS3 helicase inhibitor project, biochemical, FID fluorescence; DNA fluorescent intercalator displacement; inhibition, % at 7.9 µM; hit rate 0.17% among 290,000; AID 1845, 2009; in the data active = inhibition above about 37%;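 also: 0% = vehicle and 100% = reference compound; higher means more ethidium bromide displaced from hairpin DNA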
GPR7 antag: GPR7 receptor antagonists, primary screen, cell-based, fluorescence, single concentration; AID 1861, 2009; hit rate 1.1% among 290,000; inhibition, % at 4.4 µM; GPR7-expressing cells, fluorescence antagonist assay; in the data active = inhibition above about 16%, passing the limit was not always enough;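 also: cells stimulated with the agonist NPW; 0% = agonist with vehicle and 100% = vehicle without agonist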
EBNA-1 confirm: EBNA-1 DNA-binding inhibitors, retest, confirmation, biochemical, fluorescence polarization, triplicate; Recombinant EBNA-1 DBD, Cy5-DNA fluorescence polarization; hit rate 35% among 830; AID 2292, 2010; shares compounds with EBNA-1 inhibitor; inhibition, % at 14.8 µM;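 active = mean inhibition across replicates above a set limit taken from the earlier primary screen, cut at about 28% in these data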;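 also: plate controls were EBNA-1 protein with DMSO for no effect and wells lacking EBNA-1 for full effect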
ZTA counter trip: EBV Zta DNA binding inhibitors, counter-screen for EBNA-1 inhibitor project, biochemical, fluorescence polarization, triplicate; 830 tested, under 10 active; AID 2328, 2010; inhibition, % at 11.1 µM; shares compounds with EBNA-1 inhibitor; Zta-ZRE DNA binding, Cy5 fluorescence polarization;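 active = mean inhibition over triplicates above a set limit taken from the primary EBNA-1 screen, cut at about 37% in these data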;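 also: purified full length Zta protein with Cy5 labeled ZRE DNA probe; 0% = Zta with DMSO and 100% = wells lacking Zta protein; inhibitors lower polarization by freeing the labeled DNA probe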
Active calls of the source: *; nt = no result given.

SMILES | EBNA-1 inhibitor | HCV NS3 hel inh | ZTA counter | DNA FID counter | GPR7 antag | EBNA-1 confirm | ZTA counter trip
O=C(CN1CCCCC1)NCC(=O)Nc1ccc(F)c(F)c1F | nt | nt | -14 | nt | nt | nt | nt
O=C(NC1CCCCC1)C1(S(=O)(=O)c2ccc(Cl)cc2)CC1 | -13 | -3 | -4 | -13 | -9 | nt | nt
CC(=O)c1ccc(S(=O)(=O)Nc2ccc(C(=O)NCCCn3ccnc3)cc2)cc1 | nt | nt | -5 | nt | nt | nt | nt
COc1ccc(-n2nnnc2SCC(=O)c2ccc3c(c2)OCCO3)cc1 | 28* | 0 | -7 | 0 | 3 | 25 | 15
Cc1[nH]c2ccccc2c1C(=O)COC(=O)c1nccnc1N | nt | nt | 1 | nt | nt | nt | nt
COc1ccc(-c2ccc(C#N)c(SCC(=O)NC3CC3)n2)cc1OC | 32* | -6 | 6 | -6 | -12 | 13 | 4
O=C(O)C1Nc2c(Cl)cc(Cl)cc2C2C=CCC12 (stereo unspecified) | 17 | 9 | 15 | -7 | -9 | nt | nt
COc1ccc(CNC(=S)N2CCN(S(=O)(=O)c3cccc(F)c3)CC2)cc1 | 40* | -14 | 2 | -8 | -2 | 73* | 7
COc1cc(NC(=O)CSc2nc3ccccc3c(=O)n2C)ccc1NC(=O)c1ccco1 | 40* | 0 | -1 | 1 | 2 | 28* | 6
Cc1ccc(NC(=O)CSc2ccc(-c3ccc4c(c3)OCO4)nn2)cc1F | 52* | -4 | -10 | 1 | 0 | 68* | 1
NS(=O)(=O)c1ccc(NC(=O)COC(=O)/C(=C/c2cccs2)c2cccs2)cc1 | 64* | -9 | 10 | -10 | 0 | 60* | 13
Cc1c(Cl)cccc1NC(=O)c1ccc(OCC(=O)NCc2ccccc2)cc1 | 33* | -8 | -2 | -9 | -9 | 44* | 14
Cc1ccc(NC(=O)CN2C(=O)NC3(CCCCC3C)C2=O)cc1S(=O)(=O)N1CCCCC1 (stereo unspecified) | -5 | nt | -8 | nt | nt | nt | nt
Cc1ccccc1NC(=O)Cc1nc(COC(=O)c2cc(Cl)ccc2O)cs1 | 33* | -13 | -7 | -29 | 1 | 10 | 5
Cc1ccc2oc(-c3cccc(NC(=O)Cc4cccs4)c3)nc2c1 | 34* | 6 | 7 | -1 | 1 | 14 | -3
COc1cccc(-c2cc(C(=O)Nc3cnn(Cc4ccc(F)cc4)c3)no2)c1 | 47* | 2 | -2 | -4 | -4 | 32* | 18
O=C(NCc1ccccn1)C(=O)NCC1OCCN1S(=O)(=O)c1ccc([N+](=O)[O-])cc1 (stereo unspecified) | 9 | -6 | -14 | -5 | 1 | nt | nt
O=C(CCn1cnc2ccccc2c1=O)Nc1nc(-c2ccc(Br)cc2)cs1 | 32* | -4 | 16 | -3 | -7 | 44* | 26
Cc1cccnc1NC(=O)c1ccc(S(=O)(=O)N2CCC(C)CC2)cc1 | 31* | nt | 18 | nt | nt | 4 | 2
O=C(COC(=O)c1nc(Cl)c(Cl)c(Cl)c1Cl)NCc1ccccc1 | nt | nt | 8 | nt | nt | nt | nt
CCOC(=O)C1CCN(C(=O)COC(=O)C2CCN(S(=O)(=O)c3ccc(C)c(C)c3)CC2)CC1 | -13 | nt | 8 | nt | nt | nt | nt
CC1(C)Cc2c(sc(NC(=O)C(=O)NCC3CCCO3)c2C(N)=O)CO1 (stereo unspecified) | 5 | 6 | -7 | -31 | 7 | nt | nt
Cc1ccc(S(=O)(=O)N(CC(=O)Nc2ccc(C)cc2C)C(=O)N2CCN(C)CC2)cc1 | 4 | nt | 9 | nt | nt | nt | nt
Cc1ccc(C(=O)NC(=S)Nc2ccc3[nH]c(=O)[nH]c3c2)cc1 | 43* | 1 | 33 | -6 | 0 | 34* | 12
Nc1cc(Cl)ccc1Nc1ccncc1 | nt | -4 | nt | -1 | 5 | nt | nt
S=C(NCCC(c1ccccc1)c1ccccc1)Nc1cccc(Cl)c1 | -7 | -7 | -6 | -8 | -4 | nt | nt
CCOC(=O)C(Cc1ccc(NC(=O)/C(=C/c2ccccc2)NC(=O)c2ccccc2)cc1)N1C(=O)c2ccccc2C1=O (stereo unspecified) | 41* | -2 | 10 | -21 | -9 | 11 | 8
